Assay results as given in ChEMBL document CHEMBL1153988 (J Med Chem, 2009).

Legend:
Mus musculus [1] = assay: Neurotoxicity in ip dosed CF1 albino mouse assessed as minimal motor impairment; assay type: toxicity, organism-based; conditions: mouse, in vivo
How it was run: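 Mice: male CF no. 1 albino (18-25 g), ip dosing in 0.5% methylcellulose. Minimal motor impairment was scored, with doses varied to give four points between no impairment and all animals impaired.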

Mus musculus [2] = organism: Mus musculus; assay: Protective index, ratio of TD50 for CF1 albino mouse to ED50 for 32 mA current-induced CF1 albino mouse seizure model; assay type: functional
How it was run: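 Protective index is the mouse TD50 (minimal motor impairment) divided by the 6 Hz test ED50 at 32 or 44 mA. Male CF no. 1 mice were dosed ip in 0.5% methylcellulose, and values came from probit analysis.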

Mus musculus [3] = assay: Anticonvulsant activity in ip dosed CF1 albino mouse assessed as protection against 32 mA current-induced seizure by 6Hz psychomotor seizure test; assay type: functional
How it was run: (§1)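 In the 6 Hz psychomotor seizure test, male CF no. 1 albino mice (18-25 g) received the compound ip in 0.5% methylcellulose. Stimulation was at 32 or 44 mA. Doses were varied to give 3-4 points between 0% and 100% protection, and ED50 with 95% confidence interval came from probit analysis.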

Mus musculus [4] = assay: Anticonvulsant activity in ip dosed CF1 albino mouse assessed as protection against 44 mA-current-induced seizure by 6Hz psychomotor seizure test; assay type: functional; how it was run: as §1
Mus musculus [5] = assay: Teratogenic effect in SWV mouse assessed as number of implants at 452 mg/kg, ip administered on morning of day 8 of gestation; assay type: toxicity, organism-based; design: dose 452 mg/kg, route intraperitoneal; conditions: in vivo
How it was run: (§2)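 Inbred SWV mouse strain, highly susceptible to valproate-induced neural tube defects. Each pregnant dam received a single ip injection on gestation day 8.5. Test compounds spanned 1.8-4.2 mmol/kg, the reference drug was given as its sodium salt, and controls received 25% aqueous Cremophor EL. Groups were compared by Fisher's exact test (p < 0.05).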

Mus musculus [6] = assay: Teratogenic effect in SWV mouse assessed as resorptions at 301 mg/kg, ip administered on morning of day 8 of gestation; assay type: toxicity, organism-based; design: dose 301 mg/kg, route intraperitoneal; conditions: in vivo; how it was run: as §2
Mus musculus [7] = assay: Teratogenic effect in SWV mouse assessed as dead fetuses at 452 mg/kg, ip administered on morning of day 8 of gestation; assay type: toxicity, organism-based; design: dose 452 mg/kg, route intraperitoneal; conditions: in vivo
Mus musculus [8] = assay: Teratogenic effect in SWV mouse assessed as number of implants at 600 mg/kg, ip administered on morning of day 8 of gestation; assay type: toxicity, organism-based; design: dose 600 mg/kg, route intraperitoneal; conditions: in vivo; how it was run: as §2
Mus musculus [9] = assay: Teratogenic effect in SWV mouse assessed as dead fetuses at 600 mg/kg, ip administered on morning of day 8 of gestation; assay type: toxicity, organism-based; design: dose 600 mg/kg, route intraperitoneal; conditions: in vivo
Mus musculus [10] = assay: Teratogenic effect in SWV mouse assessed as live fetuses at 452 mg/kg, ip administered on morning of day 8 of gestation; assay type: toxicity, organism-based; design: dose 452 mg/kg, route intraperitoneal; conditions: in vivo; how it was run: as §2
Mus musculus [11] = assay: Teratogenic effect in SWV mouse assessed as number of litters at 301 mg/kg, ip administered on morning of day 8 of gestation; assay type: toxicity, organism-based; design: dose 301 mg/kg, route intraperitoneal; conditions: in vivo; how it was run: as §2
Mus musculus [12] = assay: Teratogenic effect in SWV mouse assessed as live fetuses at 301 mg/kg, ip administered on morning of day 8 of gestation; assay type: toxicity, organism-based; design: dose 301 mg/kg, route intraperitoneal; conditions: in vivo; how it was run: as §2
Mus musculus [13] = assay: Teratogenic effect in SWV mouse assessed as live fetuses at 600 mg/kg, ip administered on morning of day 8 of gestation; assay type: toxicity, organism-based; design: dose 600 mg/kg, route intraperitoneal; conditions: in vivo; how it was run: as §2
Mus musculus [14] = assay: Teratogenic effect in VPA-induced SWV mouse assessed as fetuses with neural tube deffects at 301 mg/kg, ip administered on morning of day 8 of gestation; assay type: toxicity, organism-based; design: dose 301 mg/kg, route intraperitoneal; conditions: in vivo; how it was run: as §2
Mus musculus [15] = assay: Teratogenic effect in SWV mouse assessed as number of litters at 600 mg/kg, ip administered on morning of day 8 of gestation; assay type: toxicity, organism-based; design: dose 600 mg/kg, route intraperitoneal; conditions: in vivo; how it was run: as §2
Rattus norvegicus = assay: Anticonvulsant activity in po dosed albino Sprague-Dawley rat assessed as protection against scMet-induced seizures; assay type: functional
How it was run: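 Male Sprague-Dawley albino rats (100-150 g) were dosed orally in 0.5% methylcellulose and tested by MES or by sc pentylenetetrazol (2.82% in 0.9% saline). Doses were varied to give 3-4 points between 0% and 100% protection. ED50 and 95% confidence intervals came from probit analysis.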

Mus musculus [16] = assay: Teratogenic effect in SWV mouse assessed as resorptions at 452 mg/kg, ip administered on morning of day 8 of gestation; assay type: toxicity, organism-based; design: dose 452 mg/kg, route intraperitoneal; conditions: in vivo; how it was run: as §2
Mus musculus [17] = assay: Teratogenic effect in SWV mouse assessed as resorptions at 600 mg/kg, ip administered on morning of day 8 of gestation; assay type: toxicity, organism-based; design: dose 600 mg/kg, route intraperitoneal; conditions: in vivo; how it was run: as §2
Mus musculus [18] = assay: Teratogenic effect in SWV mouse assessed as number of litters at 452 mg/kg, ip administered on morning of day 8 of gestation; assay type: toxicity, organism-based; design: dose 452 mg/kg, route intraperitoneal; conditions: in vivo; how it was run: as §2
Mus musculus [19] = assay: Teratogenic effect in SWV mouse assessed as dead fetuses at 301 mg/kg, ip administered on morning of day 8 of gestation; assay type: toxicity, organism-based; design: dose 301 mg/kg, route intraperitoneal; conditions: in vivo
Mus musculus [20] = assay: Teratogenic effect in SWV mouse assessed as number of implants at 301 mg/kg, ip administered on morning of day 8 of gestation; assay type: toxicity, organism-based; design: dose 301 mg/kg, route intraperitoneal; conditions: in vivo; how it was run: as §2
Mus musculus [21] = assay: Neurotoxicity in CF1 albino mouse at 150 mg/kg, ip after 0.5 hrs; assay type: toxicity, organism-based; design: dose 150 mg/kg, route intraperitoneal; conditions: in vivo
How it was run: (§3)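 Male CF no. 1 albino mice (18-25 g) received a single ip dose as a suspension in 0.5% methylcellulose. The read-out was the number of animals showing neurotoxicity (minimal motor impairment) over the number tested.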

Mus musculus [22] = assay: Anticonvulsant activity in CF1 albino mouse assessed as protection against scMet-induced seizures at 50 mg/kg, ip after 0.5 hrs; assay type: functional, organism-based; design: dose 50 mg/kg
How it was run: (§4)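 Adult male CF no. 1 albino mice (18-25 g) dosed intraperitoneally with compound suspended in 0.5% methylcellulose (0.01 mL/g). Convulsant challenge given subcutaneously as a 0.85% pentylenetetrazol solution in 0.9% saline. Read-out is animals protected over animals tested, with neurotoxicity scored in parallel.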

Mus musculus [23] = assay: Anticonvulsant activity in CF1 albino mouse assessed as protection against maximal electroshock-induced seizures at 50 mg/kg, ip after 4 hrs; assay type: functional, organism-based; design: dose 50 mg/kg
How it was run: (§5)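 Adult male CF no. 1 albino mice (18-25 g). Test compound suspended in 0.5% methylcellulose and given intraperitoneally at 0.01 mL/g body weight. Maximal electroshock challenge at the stated time. Read-out is the number of animals protected over the number tested; neurotoxicity is scored in parallel.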

Mus musculus [24] = assay: Neurotoxicity in CF1 albino mouse at 150 mg/kg, ip after 4 hrs; assay type: toxicity, organism-based; design: dose 150 mg/kg, route intraperitoneal; conditions: in vivo; how it was run: as §3
Mus musculus [25] = assay: Anticonvulsant activity in CF1 albino mouse assessed as protection against scMet-induced seizures at 50 mg/kg, ip after 4 hrs; assay type: functional, organism-based; design: dose 50 mg/kg; how it was run: as §4
Mus musculus [26] = assay: Anticonvulsant activity in CF1 albino mouse assessed as protection against scMet-induced seizures at 450 mg/kg, ip after 4 hrs; assay type: functional, organism-based; design: dose 450 mg/kg; how it was run: as §4
Mus musculus [27] = assay: Anticonvulsant activity in CF1 albino mouse assessed as protection against scMet-induced seizures at 450 mg/kg, ip after 0.5 hrs; assay type: functional, organism-based; design: dose 450 mg/kg; how it was run: as §4
Mus musculus [28] = assay: Anticonvulsant activity in CF1 albino mouse assessed as protection against maximal electroshock-induced seizures at 450 mg/kg, ip after 4 hrs; assay type: functional, organism-based; design: dose 450 mg/kg; how it was run: as §5
Mus musculus [29] = assay: Anticonvulsant activity in CF1 albino mouse assessed as protection against maximal electroshock-induced seizures at 150 mg/kg, ip after 4 hrs; assay type: functional, organism-based; design: dose 150 mg/kg; how it was run: as §5
Mus musculus [30] = assay: Anticonvulsant activity in CF1 albino mouse assessed as protection against maximal electroshock-induced seizures at 150 mg/kg, ip after 0.5 hrs; assay type: functional, organism-based; design: dose 150 mg/kg; how it was run: as §5
Mus musculus [31] = assay: Anticonvulsant activity in CF1 albino mouse assessed as protection against maximal electroshock-induced seizures at 450 mg/kg, ip after 0.5 hrs; assay type: functional, organism-based; design: dose 450 mg/kg; how it was run: as §5
Mus musculus [32] = assay: Neurotoxicity in CF1 albino mouse at 450 mg/kg, ip after 4 hrs; assay type: toxicity, organism-based; design: dose 450 mg/kg, route intraperitoneal; conditions: in vivo; how it was run: as §3
Mus musculus [33] = assay: Anticonvulsant activity in CF1 albino mouse assessed as protection against maximal electroshock-induced seizures at 50 mg/kg, ip after 0.5 hrs; assay type: functional, organism-based; design: dose 50 mg/kg; how it was run: as §5
Mus musculus [34] = assay: Anticonvulsant activity in CF1 albino mouse assessed as protection against scMet-induced seizures at 150 mg/kg, ip after 0.5 hrs; assay type: functional, organism-based; design: dose 150 mg/kg; how it was run: as §4
Mus musculus [35] = assay: Neurotoxicity in CF1 albino mouse at 50 mg/kg, ip after 4 hrs; assay type: toxicity, organism-based; design: dose 50 mg/kg, route intraperitoneal; conditions: in vivo; how it was run: as §3
Mus musculus [36] = assay: Neurotoxicity in CF1 albino mouse at 50 mg/kg, ip after 0.5 hrs; assay type: toxicity, organism-based; design: dose 50 mg/kg, route intraperitoneal; conditions: in vivo; how it was run: as §3
Mus musculus [37] = assay: Anticonvulsant activity in CF1 albino mouse assessed as protection against scMet-induced seizures at 150 mg/kg, ip after 4 hrs; assay type: functional, organism-based; design: dose 150 mg/kg; how it was run: as §4
Mus musculus [38] = assay: Neurotoxicity in CF1 albino mouse at 450 mg/kg, ip after 0.5 hrs; assay type: toxicity, organism-based; design: dose 450 mg/kg, route intraperitoneal; conditions: in vivo; how it was run: as §3

CC1(C)C(C(N)=O)C1(C)C
ED50 (Mus musculus [1]): 99 mg/kg
PI (Mus musculus [2]): 1.4
ED50 (Mus musculus [3]): 72 mg/kg
ED50 (Mus musculus [4]): > 200 mg/kg

CCCC(CCC)C(=O)O [VALPROIC ACID]
Activity (Mus musculus [5]): 160
Activity (Mus musculus [6]): 11%
Activity (Mus musculus [7]): 0.6%
Activity (Mus musculus [8]): 131
Activity (Mus musculus [9]): 10.7%
Activity (Mus musculus [10]): 88.1%
Activity (Mus musculus [11]): 12
Activity (Mus musculus [12]): 86.4%
Activity (Mus musculus [13]): 81.7%
Activity (Mus musculus [14]): 1.5%
Activity (Mus musculus [15]): 13
ED50 (Rattus norvegicus): 646 mg/kg
Activity (Mus musculus [16]): 11.3%
Activity (Mus musculus [17]): 7.6%
Activity (Mus musculus [18]): 13
Activity (Mus musculus [19]): 2.6%
ED50 (Mus musculus [4]): 310 mg/kg
Activity (Mus musculus [20]): 154

CC1(C)C(C)(C)C1(Br)C(=O)O
Activity (Mus musculus [21]): Non-toxic
Activity (Mus musculus [22]): Non-toxic
Activity (Mus musculus [23]): Non-toxic
Activity (Mus musculus [24]): Non-toxic
Activity (Mus musculus [25]): Non-toxic
Activity (Mus musculus [26]): Non-toxic
Activity (Mus musculus [27]): Non-toxic
Activity (Mus musculus [28]): Non-toxic
Activity (Mus musculus [29]): Non-toxic
Activity (Mus musculus [30]): Non-toxic
Activity (Mus musculus [31]): Non-toxic
Activity (Mus musculus [32]): Non-toxic
Activity (Mus musculus [33]): Non-toxic
Activity (Mus musculus [34]): Non-toxic
Activity (Mus musculus [35]): Non-toxic
Activity (Mus musculus [36]): Non-toxic
Activity (Mus musculus [37]): Non-toxic
Activity (Mus musculus [38]): Non-toxic
